In brackets after ≈: the same amount, converted by molar mass.
Key:
Format in all cases: functional
Enterococcus faecium [1] = experiment: Antimicrobial activity against vancomycin-susceptible Enterococcus faecium by broth microdilution method
How it was run: (§1)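 Clinical isolates were tested by CLSI broth microdilution in unsupplemented cation-adjusted Mueller-Hinton broth. The read-out was the MIC, reported as MIC90 (μg/ml) per species or phenotypic group. Ceftriaxone, levofloxacin and imipenem were run in parallel as comparators.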

Staphylococcus aureus [2] = experiment: Antimicrobial activity against methicillin-resistant Staphylococcus aureus by broth microdilution method
How it was run: (§2)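 Isolates of the stated resistance phenotype were tested by CLSI broth microdilution in unsupplemented cation-adjusted Mueller-Hinton broth. Ceftaroline was compared with ceftriaxone, levofloxacin and imipenem. Activity was expressed as MICs (MIC90 in μg/ml).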

Salmonella sp. = experiment: Antimicrobial activity against Salmonella spp. by broth microdilution method; how it was run: as §1
Providencia rettgeri = experiment: Antimicrobial activity against Proteus rettgeri by broth microdilution method; how it was run: as §1
Streptococcus agalactiae = experiment: Antimicrobial activity against Streptococcus agalactiae by broth microdilution method
How it was run: (§3)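 Streptococcal isolates were tested by CLSI broth microdilution in cation-adjusted Mueller-Hinton broth supplemented with 3% lysed horse blood. The read-out was the MIC, with MIC90 (μg/ml) reported per group. Ceftriaxone, levofloxacin and imipenem served as comparators.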

Haemophilus influenzae [3] = experiment: Antimicrobial activity against beta-lactamase-negative ampicillin resistant Haemophilus influenzae by broth microdilution method
How it was run: (§4)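 CLSI broth microdilution in Haemophilus test medium (cation-adjusted Mueller-Hinton base) against clinical H. influenzae isolates of the stated phenotype. Ceftaroline was compared with ceftriaxone, levofloxacin and imipenem. Activity was expressed as MICs (MIC90 in μg/ml).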

Moraxella catarrhalis = experiment: Antimicrobial activity against Moraxella catarrhalis by broth microdilution method; how it was run: as §1
Pseudomonas aeruginosa [4] = experiment: Antimicrobial activity against multidrug resistant Pseudomonas aeruginosa by broth microdilution method; how it was run: as §2
Proteus mirabilis = experiment: Antimicrobial activity against Proteus mirabilis by broth microdilution method; how it was run: as §1
Klebsiella aerogenes = experiment: Antimicrobial activity against ESBL-negative Enterobacter aerogenes by broth microdilution method; how it was run: as §1
Streptococcus pneumoniae [5] = experiment: Antimicrobial activity against penicillin-intermediate Streptococcus pneumoniae by broth microdilution method
How it was run: (§5)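 CLSI broth microdilution in cation-adjusted Mueller-Hinton broth with 3% lysed horse blood, against streptococcal clinical isolates of the stated phenotype. Ceftaroline was compared with ceftriaxone, levofloxacin and imipenem. Activity was expressed as MICs (MIC90 in μg/ml).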

Haemophilus influenzae [6] = experiment: Antimicrobial activity against beta-lactamase-positive Haemophilus influenzae by broth microdilution method
How it was run: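 H. influenzae isolates were tested by CLSI broth microdilution using Haemophilus test medium. The MIC was read and MIC90 (μg/ml) reported for the group. Ceftriaxone, levofloxacin and imipenem served as comparators.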

Escherichia coli [7] = experiment: Antimicrobial activity against ESBL-positive Escherichia coli by broth microdilution method; how it was run: as §1
Staphylococcus aureus [8] = experiment: Antimicrobial activity against methicillin-susceptible Staphylococcus aureus by broth microdilution method; how it was run: as §1
Pseudomonas aeruginosa [9] = experiment: Antimicrobial activity against Pseudomonas aeruginosa by broth microdilution method; how it was run: as §1
[10] = system: Stenotrophomonas maltophilia; experiment: Antimicrobial activity against Stenotrophomonas maltophilia by broth microdilution method; how it was run: as §1
Enterococcus faecium [11] = experiment: Antimicrobial activity against Enterococcus faecium by broth microdilution method; how it was run: as §1
Streptococcus pyogenes [12] = experiment: Antimicrobial activity against macrolide-resistant Streptococcus pyogenes by broth microdilution method; how it was run: as §5
Burkholderia cepacia = experiment: Antimicrobial activity against Burkholderia cepacia by broth microdilution method; how it was run: as §1
Staphylococcus [13] = experiment: Antimicrobial activity against methicillin-susceptible coagulase-negative Staphylococcus by broth microdilution method; how it was run: as §1
Providencia stuartii = experiment: Antimicrobial activity against Proteus stuartii by broth microdilution method; how it was run: as §1
Proteus vulgaris = experiment: Antimicrobial activity against Proteus vulgaris by broth microdilution method; how it was run: as §1
Serratia marcescens = experiment: Antimicrobial activity against Serratia marcescens by broth microdilution method; how it was run: as §1
Klebsiella pneumoniae [14] = experiment: Antimicrobial activity against ESBL-positive Klebsiella pneumoniae by broth microdilution method; how it was run: as §1
Klebsiella pneumoniae [15] = experiment: Antimicrobial activity against ESBL-negative Klebsiella pneumoniae by broth microdilution method; how it was run: as §1
Streptococcus viridans = experiment: Antimicrobial activity against Streptococcus viridans group clinical isolate by broth microdilution method; how it was run: as §3
Haemophilus influenzae [16] = experiment: Antimicrobial activity against beta-lactamase-negative Haemophilus influenzae by broth microdilution method; how it was run: as §4
Escherichia coli [17] = experiment: Antimicrobial activity against ESBL-negative Escherichia coli by broth microdilution method; how it was run: as §1
Enterobacter cloacae = experiment: Antimicrobial activity against ESBL-negative Enterobacter cloacae by broth microdilution method; how it was run: as §1
Streptococcus pyogenes [18] = experiment: Antimicrobial activity against macrolide-susceptible Streptococcus pyogenes by broth microdilution method; how it was run: as §5
Staphylococcus [19] = experiment: Antimicrobial activity against methicillin-resistant coagulase-negative Staphylococcus by broth microdilution method; how it was run: as §2
Enterococcus faecalis [20] = experiment: Antimicrobial activity against vancomycin-susceptible Enterococcus faecalis by broth microdilution method; how it was run: as §1
Staphylococcus aureus [21] = experiment: Antimicrobial activity against vancomycin-intermediate Staphylococcus aureus by broth microdilution method; how it was run: as §1
Streptococcus pneumoniae [22] = experiment: Antimicrobial activity against penicillin-resistant Streptococcus pneumoniae by broth microdilution method; how it was run: as §5
Streptococcus pneumoniae [23] = experiment: Antimicrobial activity against levofloxacin-resistant Streptococcus pneumoniae by broth microdilution method; how it was run: as §5
Corynebacterium jeikeium = experiment: Antimicrobial activity against Corynebacterium jeikeium by broth microdilution method; how it was run: as §1
Shigella sp. = experiment: Antimicrobial activity against Shigella spp. by broth microdilution method; how it was run: as §1
Staphylococcus aureus [24] = experiment: Antimicrobial activity against vancomycin-resistant Staphylococcus aureus by broth microdilution method; how it was run: as §2
Morganella morganii = experiment: Antimicrobial activity against Morganella morganii by broth microdilution method; how it was run: as §1
Listeria monocytogenes = experiment: Antimicrobial activity against Listeria monocytogenes by broth microdilution method; how it was run: as §1
Streptococcus pneumoniae [25] = experiment: Antimicrobial activity against penicillin-susceptible Streptococcus pneumoniae by broth microdilution method; how it was run: as §3
Enterococcus faecalis [26] = experiment: Antimicrobial activity against Enterococcus faecalis by broth microdilution method; how it was run: as §1

## CO/N=C(\C(=O)N[C@@H]1C(=O)N2C(C(=O)O)=C(CSc3nc(=O)c(O)nn3C)CS[C@H]12)c1csc(N)n1 [CEFTRIAXONE]
Enterococcus faecium [1]
  MIC50: > 32 µg/mL
  MIC90: > 32 µg/mL
Staphylococcus aureus [2]
  MIC50: 32 µg/mL (≈ 57.7 µM)
Salmonella sp.
  MIC50: 0.06 µg/mL (≈ 0.108 µM)
  MIC90: > 32 µg/mL
Providencia rettgeri
  MIC50: 0.06 µg/mL (≈ 0.108 µM)
  MIC90: 0.25 µg/mL (≈ 0.451 µM)
Streptococcus agalactiae
  MIC: 0.06 µg/mL (≈ 0.108 µM)
  MIC50: 0.06 µg/mL (≈ 0.108 µM)
  MIC90: 0.12 µg/mL (≈ 0.216 µM)
Haemophilus influenzae [3]
  MIC50: 0.12 µg/mL (≈ 0.216 µM)
  MIC90: 0.12 µg/mL (≈ 0.216 µM)
Moraxella catarrhalis
  MIC50: 0.5 µg/mL (≈ 0.902 µM)
  MIC90: 1 µg/mL (≈ 1.8 µM)
Pseudomonas aeruginosa [4]
  MIC: 16 µg/mL (≈ 28.9 µM)
Proteus mirabilis
  MIC: 0.015 µg/mL (≈ 0.027 µM)
  MIC50: 0.015 µg/mL (≈ 0.027 µM)
  MIC90: 0.015 µg/mL (≈ 0.027 µM)
Klebsiella aerogenes
  MIC50: 0.12 µg/mL (≈ 0.216 µM)
  MIC90: > 32 µg/mL
Streptococcus pneumoniae [5]
  MIC50: 0.25 µg/mL (≈ 0.451 µM)
  MIC90: 0.5 µg/mL (≈ 0.902 µM)
Haemophilus influenzae [6]
  MIC: 0.015 µg/mL (≈ 0.027 µM)
  MIC50: 0.015 µg/mL (≈ 0.027 µM)
  MIC90: 0.015 µg/mL (≈ 0.027 µM)
Escherichia coli [7]
  MIC50: > 32 µg/mL
  MIC90: > 32 µg/mL
Staphylococcus aureus [8]
  MIC50: 4 µg/mL (≈ 7.21 µM)
  MIC90: 4 µg/mL (≈ 7.21 µM)
Pseudomonas aeruginosa [9]
  MIC50: > 32 µg/mL
  MIC90: > 32 µg/mL
[10]
  MIC50: > 32 µg/mL
  MIC90: > 32 µg/mL
Enterococcus faecium [11]
  MIC: > 32 µg/mL
  MIC50: > 32 µg/mL
  MIC90: > 32 µg/mL
Streptococcus pyogenes [12]
  MIC: 0.015 µg/mL (≈ 0.027 µM)
  MIC50: 0.015 µg/mL (≈ 0.027 µM)
  MIC90: 0.03 µg/mL (≈ 0.0541 µM)
Burkholderia cepacia
  MIC50: > 32 µg/mL
  MIC90: > 32 µg/mL
Staphylococcus [13]
  MIC50: 2 µg/mL (≈ 3.61 µM)
  MIC90: 8 µg/mL (≈ 14.4 µM)
Providencia stuartii
  MIC50: 0.06 µg/mL (≈ 0.108 µM)
  MIC90: 0.25 µg/mL (≈ 0.451 µM)
Proteus vulgaris
  MIC50: 1 µg/mL (≈ 1.8 µM)
  MIC90: > 32 µg/mL
Serratia marcescens
  MIC50: 0.25 µg/mL (≈ 0.451 µM)
  MIC90: 2 µg/mL (≈ 3.61 µM)
Klebsiella pneumoniae [14]
  MIC50: 32 µg/mL (≈ 57.7 µM)
  MIC90: > 32 µg/mL
Klebsiella pneumoniae [15]
  MIC50: 0.06 µg/mL (≈ 0.108 µM)
  MIC90: 0.12 µg/mL (≈ 0.216 µM)
Streptococcus viridans
  MIC50: 0.12 µg/mL (≈ 0.216 µM)
  MIC90: 1 µg/mL (≈ 1.8 µM)
Haemophilus influenzae [16]
  MIC: 0.015 µg/mL (≈ 0.027 µM)
  MIC50: 0.015 µg/mL (≈ 0.027 µM)
  MIC90: 0.015 µg/mL (≈ 0.027 µM)
Escherichia coli [17]
  MIC50: 0.06 µg/mL (≈ 0.108 µM)
  MIC90: 0.25 µg/mL (≈ 0.451 µM)
Enterobacter cloacae
  MIC50: 0.25 µg/mL (≈ 0.451 µM)
  MIC90: 0.5 µg/mL (≈ 0.902 µM)
Streptococcus pyogenes [18]
  MIC: 0.015 µg/mL (≈ 0.027 µM)
  MIC50: 0.015 µg/mL (≈ 0.027 µM)
  MIC90: 0.03 µg/mL (≈ 0.0541 µM)
Staphylococcus [19]
  MIC50: 16 µg/mL (≈ 28.9 µM)
  MIC90: > 32 µg/mL
Enterococcus faecalis [20]
  MIC: > 32 µg/mL
  MIC50: > 32 µg/mL
  MIC90: > 32 µg/mL
Staphylococcus aureus [21]
  MIC50: > 32 µg/mL
  MIC90: > 32 µg/mL
Streptococcus pneumoniae [22]
  MIC50: 2 µg/mL (≈ 3.61 µM)
  MIC90: 8 µg/mL (≈ 14.4 µM)
Streptococcus pneumoniae [23]
  MIC50: 0.25 µg/mL (≈ 0.451 µM)
  MIC90: 2 µg/mL (≈ 3.61 µM)
Corynebacterium jeikeium
  MIC50: > 32 µg/mL
  MIC90: > 32 µg/mL
Shigella sp.
  MIC: 0.03 µg/mL (≈ 0.0541 µM)
  MIC50: 0.03 µg/mL (≈ 0.0541 µM)
  MIC90: 0.06 µg/mL (≈ 0.108 µM)
Staphylococcus aureus [24]
  MIC: > 32 µg/mL
Morganella morganii
  MIC50: 0.5 µg/mL (≈ 0.902 µM)
  MIC90: 32 µg/mL (≈ 57.7 µM)
Listeria monocytogenes
  MIC50: > 32 µg/mL
  MIC90: > 32 µg/mL
Streptococcus pneumoniae [25]
  MIC50: 0.03 µg/mL (≈ 0.0541 µM)
  MIC90: 0.06 µg/mL (≈ 0.108 µM)
Enterococcus faecalis [26]
  MIC50: > 32 µg/mL
  MIC90: > 32 µg/mL
